The source of these data is publication PMC9366314 (Acta Pharmaceutica Sinica. B, 2022).

Type in all cases: cell-based
Test [1] has as its system Gαq/11. The test is described as follows: IP1 accumulation assay. The settings on record: CHO-M1 cells, mean ± SEM (n = 3).
In test [2] the test system is MP41 cells (GNA11 Q209L mutation). Kind of test: Cell proliferation inhibition assay. The settings on record: MP41, 72 h, read-out: Antiproliferation (IC50, μmol/L) MP41. The essentials: (§1)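 Uveal melanoma cells were grown in RPMI-1640 with 10% FBS at 37 °C, 5% CO2. They were resuspended at 3 × 10^3 cells/mL, seeded and left overnight. Cells were exposed to a concentration series of test compound for 72 h. CCK-8 was added for 2–4 h and absorbance read at 450 nm. IC50 values were fitted from the curves and reported as mean ± SEM, n = 3.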

Test [3] has as its system 92.1 cells (GNAQ Q209L mutation). Kind of test: Cell proliferation inhibition assay. Particulars: 72 h, read-out: Antiproliferation (IC50, μmol/L) 92.1. An outline of the steps: as §1

A value given as a limit tells only on which side of the number the result lay.

Consider `CC(C)[C@H]1c2nc(-c3ccccc3)cn2CCN1C[C@@H]1CCCN1C` [GQ264], for which the “IP1 inhibition at 10 μmol/L” value in test [1] is on record as 5.9 ± 1.1%. Moreover, the IC50 in test [2] and in test [3] was > 40 µmol/L each time.

For the compound `CC(C)[C@@H]1c2nc(-c3ccccc3)cn2CCN1C[C@@H]1CCCN1C` [GQ265], the “IP1 inhibition at 10 μmol/L” value in test [1] is given as 13.5 ± 0.5%. Also, the IC50 in test [2] and in test [3] was > 40 µmol/L each time.

For `CC(C)C[C@@H]1c2nc(-c3ccccc3)cn2CCN1C[C@@H]1CCCN1C` [GQ266], in test [1], the “IP1 inhibition at 10 μmol/L” value amounted to 17.5 ± 1.1%. Further, the IC50 in test [2] and in test [3] was > 40 µmol/L throughout.

Turning to `CN1CCC[C@H]1CN1CCn2cc(-c3ccccc3)nc2[C@@H]1C1CCCCC1` [GQ267], the “IP1 inhibition at 10 μmol/L” value in test [1] stood at 8.9 ± 0.8%. Besides, the IC50 in test [2] and in test [3] was > 40 µmol/L each time.
